# Sampled rows, rich in hits. Any-hit rate of the full collection: about 4%.
# iPSC survival up: hiPSC single-cell survival enhancement; survival enhancement, % at 20 µM; hit rate 0.044% among 360,000; ATPlite luminescence; 100% = ROCK inhibitor wells, 0% = DMSO; in the data active = survival enhancement above about 18%;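 also: cells exposed to compounds for 16 hours before the ATP read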
# Arr AP2 block: inhibitors of human beta-arrestin and AP2 interaction | AID 504490 | inhibition, % at 10 µM | hit rate 0.31% among 340,000 | FITC-arrestin peptide / GST-AP2 beads, flow cytometry; AP2 beta2 appendage carries R879A mutation;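 active = inhibition above a set limit, near 3 SD of compounds lacking own fluorescence, cut at about 54% in these data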;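 also: plate controls were DMSO wells for no effect and 5 µM unlabelled arrestin peptide for full effect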
#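 System: GST-AP2 R879A glutathione beads; medium: PBS, Tween 20 0.05%, BSA 0.1%; reagent: fluorescein-tagged arrestin peptide at 50 nM final; schedule: pre-incubation 12 min, peptide binding 1 h, room temperature; detection: flow cytometry, FL1 (488/535 nm); read-out: inhibition as reduced fluorescein signal on beads, percent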
# FAS TE block: inhibitors of human fatty acid synthase thioesterase domain. recombinant FAS-TE, OMFH fluorogenic substrate, fluorescence endpoint. inhibition, % at 15 µM. hit rate 0.67% among 360,000. AID 602261;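 active = compounds whose normalised, plate-corrected inhibition of enzyme fluorescence in the single-dose primary screen is 50% or more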;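 also: 0% = DMSO with enzyme and 100% = substrate without enzyme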
# GRIN3A LBD mod: modulates the human NR3A ligand-binding domain; Tm shift relative to glycine control, % at 25 µM; hit rate 2.5% among 340,000; AID 1259313; NR3A LBD differential scanning fluorimetry, Tm shift; 0% = protein alone, 100% = glycine-bound protein;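 active = melting temperature shift of at least 10% of the positive control shift, at one fixed dose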
# H9c2 protect: modulators protecting cardiomyocytes from myocardial damage. protection from H2O2 cell death, % at 20 µM. AID 588492. H9c2 cardiomyocytes, H2O2 injury protection, ATPLite, 2 h. hit rate 0.63% among 360,000;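 active = compounds giving at least 50% protection of heart cells from peroxide-induced death in the single-dose screen, raw or plate-pattern-corrected value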;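 also: 0% = DMSO wells with peroxide and 100% = DMSO wells without peroxide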
# SENP1 inh: SENP1 (human) catalytic domain inhibition. recombinant SENP1 catalytic domain, CyPet-SUMO1-YPet FRET cleavage. inhibition, % at 10 µM. hit rate 0.21% among 360,000. AID 624204;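 active = inhibition at least 30% at 10 µM, raw YFP signal under a set limit, fluorescence ratio 0.5 to 1.5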;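 also: 0% = enzyme with DMSO and 100% = no enzyme wells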
#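 Test system: human SENP1 catalytic domain; medium: Tris pH 8 buffer plus EDTA, NaCl, BME, BSA, NP40, catalase; incubation: 50 min reaction at room temperature; technique: FRET, CFP and YFP emission; controls: no-enzyme low control and enzyme-plus-DMSO high control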
# * hit, by the source's call; · = no result given.
SMILES,iPSC survival up,Arr AP2 block,FAS TE block,GRIN3A LBD mod,H9c2 protect,SENP1 inh
O=C(CN(c1cccc(Br)c1)S(=O)(=O)c1ccccc1)N/N=C/c1cc([N+](=O)[O-])ccc1O,0,-5,50,14*,37,-13
Cn1c(=Nc2ccc(N3CCOCC3)cc2)ccc2ccccc21,1,-6,-9,-2,10,3
COc1ccc(Cl)cc1C(=O)O/N=C(\N)c1ccncc1,-1,40,-7,11*,-14,3
CC(=O)Nc1ccc(-c2cn3cc(C)ccc3n2)cc1,-2,6,-6,20*,-9,1
CN1OC[C@@H]2CN(C(=O)CCc3ccccc3)[C@H](c3ccc(N4CCCCC4)cc3)C[C@@H]21,0,·,-4,·,6,2
CN(C)S(=O)(=O)c1cccc(-c2nn(-c3ccccc3)cc2/C=C(/C#N)C(=O)NCc2ccco2)c1,-1,22,31,16*,16,0
CC(=O)Nc1ccc(S(=O)(=O)Nc2nc3ccccc3s2)cc1,2,21,-9,-8,5,2
O=C(Nc1ccc(F)cc1F)Nc1csc2ccccc12,0,15,24,15*,-14,2
CCn1cc(/C=C(\NC(=O)c2ccccc2)C(=O)NCCCn2ccnc2)c2ccccc21,0,·,-9,·,12,0
CCCCn1nnnc1C1(C)CCC(=O)N1Cc1cccc(F)c1 (configuration not stated),2,·,-7,·,·,1
Cc1nc(C)c(-c2csc(Nc3cccc(O)c3)n2)s1,-2,-2,3,20*,-12,2
CC(=O)c1cccc(Nc2nc(-c3sc(N)nc3C)cs2)c1,0,10,-6,-2,70*,0
O=C(COc1ccccc1Br)c1ccc2c(c1)OCO2,0,-5,10,1,3,3
CCOC(=O)c1ccc2nc(NC(C)=O)sc2c1,3,2,-2,-2,-7,-2
O=C(NC(NC(=S)Nc1ccc(Cl)cc1)C(Cl)(Cl)Cl)c1ccco1 (configuration not stated),4,-3,21,13*,-20,-1
COC(=O)c1ccc(NC(=O)c2cc3sccc3n2C)cc1,3,-1,15,2,-8,-23
COc1cc2c(cc1NC(=O)c1ccncc1)oc1ccccc12,0,4,12,22*,12,1
Cc1ccc(Nc2cc(=O)n(C)c(=O)[nH]2)cc1C,-1,·,-8,·,6,0
Cc1ccc(NC(=O)CC2S/C(=N/N=C/C=C/c3ccccc3)NC2=O)cc1Cl (configuration not stated),1,11,12,15*,18,1
Cc1sc2nc(CSCC(=O)N(C)CC(=O)Nc3ccc(F)cc3)[nH]c(=O)c2c1C,0,27,-13,5,54*,-8
Nc1ccc2nc(-c3ccc(N)c(Cl)c3)[nH]c2c1,-3,32,3,16*,19,-9
Cc1ccccc1OCc1nc2ccccc2c(=O)n1/N=C/c1cn[nH]c1-c1ccc(Br)cc1,-1,9,-10,26*,3,2
COc1ccc(C(=O)NC(=S)Nc2cccc(NC(=O)c3ccco3)c2)cc1[N+](=O)[O-],0,-3,-4,12*,7,3
Cc1nc(-c2cccc(NC(=O)c3cccs3)c2)cs1,-2,4,-4,0,-6,2
CCOC(=O)/C(=N\Nc1ccccc1)c1csc(Nc2ccc(C)cc2)n1,-4,13,38,25*,-7,-3
SMILES,iPSC survival up,Arr AP2 block,FAS TE block,GRIN3A LBD mod,H9c2 protect,SENP1 inh
S=c1nc2[nH]c3ccccc3c2n[nH]1,0,8,-3,20*,6,1
COc1ccc(/C=N/NS(=O)(=O)c2ccc(F)cc2)cc1COc1cc(F)ccc1[N+](=O)[O-],0,-10,13,11*,-12,0
COc1ccc(OC)c(NC(=O)Nc2nnc([C@H]3C[C@H](O)[C@@H](CO)O3)s2)c1,-2,·,-5,·,4,0
CCOc1ccc(C(=O)NC(=S)Nc2ccc(NC(=O)CC)cc2)cc1[N+](=O)[O-],0,3,-6,8,-2,-1
COc1ccc2cc(CCNC(=O)c3cc4ccccc4o3)c(=O)[nH]c2c1,0,12,7,21*,2,0
COc1ccc([C@H]2CN(Cc3ccccc3)C(=O)[C@@H]2CC(=O)Nc2ccccc2)cc1,-2,·,5,·,6,1
CNC(=O)c1ccc(-c2sc3nc(N4CCOCC4)c4c(c3c2N)CCCC4)o1,3,9,6,-5,80*,-22
Oc1c(Br)cc(Br)cc1CNc1cnc2ccccc2c1,-1,41,26,24*,-10,-11
COc1ccc(C(=O)O/N=C(\N)c2ccc(Cl)cc2)cc1,0,30,4,21*,-15,4
CCOc1cc(NC(=O)C2CC2)c(OCC)cc1NC(=O)c1ccccc1OCC,0,-6,15,-4,17,-2
COc1ccccc1C1CC(c2c(-c3ccccc3)c3cc(Cl)ccc3[nH]c2=O)=NN1S(C)(=O)=O (configuration not stated),2,5,-5,25*,-7,14
Nc1[nH]c(C(=O)c2ccccc2)c(-c2ccc(Cl)c(F)c2)c1C(=O)NCCc1c[nH]c2ccccc12,0,·,36,·,·,-5
CCn1cc(C(=O)NCc2ccco2)c(=O)c2cc(S(=O)(=O)N3CCc4ccccc4C3)ccc21,3,14,47,-5,13,-6
O=C(c1ccc(N2CCOCC2)c([N+](=O)[O-])c1)N1CCCCC1,0,-16,0,-1,3,0
O=C(CSc1ncnc2sc3c(c12)CCC3)NCC1CCCO1 (configuration not stated),2,-1,-1,5,0,0
CCOc1ccc(S(=O)(=O)Nc2cccc(C(=O)N3CCN(c4ccc(OC)cc4)CC3)c2)cc1,21*,-3,29,4,-12,1
O=S(=O)(O)c1ccc2c(c1)C(C(Cl)(Cl)Cl)OC(C(Cl)(Cl)Cl)O2 (configuration not stated),-2,-3,5,-7,-1,2
COC(=O)C1=CN(c2ccc(OC)cc2)C(N)=C(C#N)C1c1ccccc1F (configuration not stated),·,·,·,·,·,-4
O=c1[nH]cnc2sc3c(c12)CCC3,0,-5,-6,-4,60*,-1
CCOC(=O)c1ccc(N/N=C/c2cc(Br)cc([N+](=O)[O-])c2O)cc1,-1,-12,8,19*,-15,7
